# In ChEMBL document CHEMBL5724801, “EUbOPEN Chemogenomics Library - Multiplex” (2024):
# Values joined by “and” are separate entries in the source; they are usually repeats but may differ in a detail not shown here. Equal values may be shown once.
# Test system: Fibroblast
# Test: Multiplex assay against human fibroblast
# Format: toxicity, cell-based
# Method in brief: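 Per cents of healthy-nucleus cells form the tubulin, mitochondrial-mass and membrane-permeability phenotype values. Live cells were stained at seeding with Hoechst33342, BioTracker Green Microtubule Cytoskeleton Dye, MitoTracker Red and Annexin V Alexa Fluor 680. After compound addition they were imaged on a CQ1 microscope at 37°C and 5% CO2, and CellPathfinder machine-learning gating split them into Hoechst high-intensity objects or normal cells, normal cells into healthy, pyknosed or fragmented nuclei, and pyknosed cells into mitotic or apoptotic.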
# [1] = 12 h, 1 µM, compound concentration 1 uM
# [2] = 12 h, 10 µM, compound concentration 10 uM
# [3] = 24 h, 1 µM, compound concentration 1 uM
# [4] = 24 h, 10 µM, compound concentration 10 uM
# [5] = 48 h, 1 µM, compound concentration 1 uM
# [6] = 48 h, 10 µM, compound concentration 10 uM
smiles,measurement,setting,value
CC(C)c1ccc(/C=N/NC(=O)c2ccc(O)cc2)cc1,Population Apoptotic (%),[1],12.07% and 15.38%
same,Population Fragmented Nuclei (%),[1],10.89% and 4%
same,Population Healthy Nuclei (%),[1],60.4% and 76.5%
same,Population Hoechst High Intensity Objects (%),[1],0%
same,Population Membrane Permeable-Phenotype (%),[1],4.1% and 2.61%
same,Population Mitochondria Different-Phenotype (%),[1],6.56% and 9.15%
same,Population Mitotic Cells (%),[1],87.93% and 84.62%
same,Population Normal (%),[1],100%
same,Population Pyknosed Nuclei (%),[1],28.71% and 19.5%
same,Population Tubulin-Different-Phenotype (%),[1],12.3% and 17.65%
same,Total Cell Count,[1],202 and 200
same,Population Fragmented Nuclei (%),[2],13.41% and 4.65%
same,Population Healthy Nuclei (%),[2],61.45% and 73.02%
same,Population Hoechst High Intensity Objects (%),[2],0%
same,Population Membrane Permeable-Phenotype (%),[2],8.18% and 2.55%
same,Population Mitochondria Different-Phenotype (%),[2],6.36% and 9.55%
same,Population Mitotic Cells (%),[2],95.56% and 77.08%
same,Population Normal (%),[2],100%
same,Population Pyknosed Nuclei (%),[2],25.14% and 22.33%
same,Population Tubulin-Different-Phenotype (%),[2],20% and 17.2%
same,Total Cell Count,[2],179 and 215
same,Population Apoptotic (%),[3],15% and 14.81%
same,Population Fragmented Nuclei (%),[3],10.53% and 4.39%
same,Population Healthy Nuclei (%),[3],71.93% and 82.44%
same,Population Hoechst High Intensity Objects (%),[3],0%
same,Population Membrane Permeable-Phenotype (%),[3],1.83% and 3.55%
same,Population Mitochondria Different-Phenotype (%),[3],4.27% and 7.1%
same,Population Mitotic Cells (%),[3],85% and 85.19%
same,Population Normal (%),[3],100%
same,Population Pyknosed Nuclei (%),[3],17.54% and 13.17%
same,Population Tubulin-Different-Phenotype (%),[3],12.2% and 18.34%
same,Total Cell Count,[3],228 and 205
same,Population Fragmented Nuclei (%),[4],10.93% and 4.82%
same,Population Healthy Nuclei (%),[4],66.12% and 76.75%
same,Population Hoechst High Intensity Objects (%),[4],0%
same,Population Membrane Permeable-Phenotype (%),[4],5.79% and 3.43%
same,Population Mitochondria Different-Phenotype (%),[4],7.44% and 5.14%
same,Population Mitotic Cells (%),[4],95.24% and 83.33%
same,Population Normal (%),[4],100%
same,Population Pyknosed Nuclei (%),[4],22.95% and 18.42%
same,Population Tubulin-Different-Phenotype (%),[4],14.88% and 16%
same,Total Cell Count,[4],183 and 228
same,Population Apoptotic (%),[5],27.27% and 44.44%
same,Population Fragmented Nuclei (%),[5],8% and 5.96%
same,Population Healthy Nuclei (%),[5],87.11% and 89.91%
same,Population Hoechst High Intensity Objects (%),[5],0%
same,Population Membrane Permeable-Phenotype (%),[5],1.02% and 3.57%
same,Population Mitotic Cells (%),[5],72.73% and 55.56%
same,Population Normal (%),[5],100%
same,Population Pyknosed Nuclei (%),[5],4.89% and 4.13%
same,Population Tubulin-Different-Phenotype (%),[5],9.18% and 15.31%
same,Total Cell Count,[5],225 and 218
same,Population Apoptotic (%),[6],40% and 30%
same,Population Fragmented Nuclei (%),[6],13.54% and 4.26%
same,Population Healthy Nuclei (%),[6],78.65% and 87.23%
same,Population Hoechst High Intensity Objects (%),[6],0%
same,Population Membrane Permeable-Phenotype (%),[6],3.31% and 2.44%
same,Population Mitochondria Different-Phenotype (%),[6],6.62% and 1.95%
same,Population Mitotic Cells (%),[6],60% and 70%
same,Population Normal (%),[6],100%
same,Population Pyknosed Nuclei (%),[6],7.81% and 8.51%
same,Population Tubulin-Different-Phenotype (%),[6],10.6% and 14.63%
same,Total Cell Count,[6],192 and 235
Cn1cnc(-c2cnc(O[C@H]3CCN(C(=O)Cc4ccc(OC(F)(F)F)cc4)C[C@H]3F)c(C(N)=O)c2)c1,Population Apoptotic (%),[1],14%
same,Population Healthy Nuclei (%),[1],57.67% and 77.82%
same,Population Hoechst High Intensity Objects (%),[1],0%
same,Population Mitotic Cells (%),[1],86% and 87.5%
same,Population Normal (%),[1],100%
same,Population Pyknosed Nuclei (%),[1],26.46% and 13.39%
same,Population Apoptotic (%),[2],14.93% and 26.53%
same,Population Healthy Nuclei (%),[2],58.85% and 71.95%
same,Population Hoechst High Intensity Objects (%),[2],0%
same,Population Mitotic Cells (%),[2],85.07% and 73.47%
same,Population Normal (%),[2],100%
same,Population Pyknosed Nuclei (%),[2],29.65% and 22.17%
same,Population Apoptotic (%),[3],8.89% and 19.35%
same,Population Healthy Nuclei (%),[3],68.08% and 79.62%
same,Population Hoechst High Intensity Objects (%),[3],0%
same,Population Mitotic Cells (%),[3],91.11% and 80.65%
same,Population Normal (%),[3],100%
same,Population Pyknosed Nuclei (%),[3],21.13% and 11.7%
same,Population Healthy Nuclei (%),[4],69.48% and 75.54%
same,Population Hoechst High Intensity Objects (%),[4],0%
same,Population Mitotic Cells (%),[4],93.62% and 75.76%
same,Population Normal (%),[4],100%
same,Population Pyknosed Nuclei (%),[4],18.88% and 11.87%
same,Population Apoptotic (%),[5],25%
same,Population Healthy Nuclei (%),[5],78.48% and 79.12%
same,Population Hoechst High Intensity Objects (%),[5],0%
same,Population Mitotic Cells (%),[5],75% and 83.33%
same,Population Normal (%),[5],100%
same,Population Pyknosed Nuclei (%),[5],8.44% and 6.59%
same,Population Apoptotic (%),[6],33.33% and 57.14%
same,Population Healthy Nuclei (%),[6],77.93% and 84.75%
same,Population Hoechst High Intensity Objects (%),[6],0%
same,Population Mitotic Cells (%),[6],66.67% and 42.86%
same,Population Normal (%),[6],100%
same,Population Pyknosed Nuclei (%),[6],3.1% and 4.96%
